Experiments:
Plasmodium falciparum [1] = assay: Resistance index, ratio of IC50 for multidrug-resistant Plasmodium falciparum K1 to IC50 for Plasmodium falciparum W2; format: functional
Plasmodium falciparum [2] = assay: Antiplasmodial activity against multidrug-resistant Plasmodium falciparum K1 infected in human erythrocytes after 48 hrs by [3H]-hypoxanthine incorporation assay; format: functional, organism-based
Outline: (§1)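 Modified [3H]-hypoxanthine incorporation assay against P. falciparum NF54 (sensitive) and K1 (multidrug-resistant). Values are means of ≥2 or ≥3 independent experiments. The resistance index is the K1 IC50 divided by the NF54 IC50.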

Plasmodium falciparum [3] = assay: Antiplasmodial activity against chloroquine-sensitive Plasmodium falciparum NF54 infected in human erythrocytes after 48 hrs by [3H]-hypoxanthine incorporation assay; format: functional, organism-based; outline: as §1
Plasmodium falciparum [4] = assay: Resistance index, ratio of IC50 for multidrug-resistant Plasmodium falciparum K1 to IC50 for chloroquine-sensitive Plasmodium falciparum NF54; format: functional; outline: as §1
CHO = assay: Cytotoxicity against CHO cells by MTT assay; format: cell-based; conditions: Cricetulus griseus
Outline: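 CHO cells, MTT assay. Stocks 20 mg/mL in DMSO, diluted in complete medium; undissolved samples tested as suspensions. Emetine served as reference (10-fold dilutions, 6 concentrations, lowest 0.001 µg/mL). IC50 derived from full dose–response curves by non-linear fitting.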

[5] = Selectivity index, ratio of IC50 for CHO cells to IC50 for chloroquine-sensitive Plasmodium falciparum NF54; format: toxicity, cell-based; conditions: hamster, read-out: Ratio IC50
[6] = Inhibition of beta haematin formation after 5 to 6 hrs by pyridine-ferrichrome method; format: physicochemical
Outline: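 Modified β-haematin inhibition assay. Compounds from DMSO stocks, 0–1000 µM final, in duplicate. NP-40 added (30.55 µM). Haematin suspension added to give 0.5 M acetate pH 4.8 and 100 µM haematin, then incubated 5–6 h at 37 °C. Free haeme detected with pyridine/H2O/acetone/0.2 M HEPES pH 7.4 reagent (final pyridine ~5% v/v) plus acetone, and absorbance read.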

[7] = Lipophilicity, log P of the compound; format: physicochemical; conditions: octanol/water
[8] = Metabolic stability in human liver microsomes assessed as compound remaining at […] after 30 mins by HPLC-MS/MS analysis in presence of NADPH; format: ADME; conditions: read-out: Stability
[9] = Metabolic stability in BALB/c mouse liver microsomes assessed as compound remaining at […] after 30 mins by HPLC-MS/MS analysis in presence of NADPH; format: ADME; conditions: read-out: Stability

SMILES: Clc1ccc2c(Nc3ccc(NCCN4CCOCC4)nc3)ccnc2c1
- Ratio IC50 (Plasmodium falciparum [1]): 1.78

SMILES: CN1CCN(Nc2nc3cc(Nc4ccnc5cc(Cl)ccc45)ccc3o2)CC1
- IC50 (Plasmodium falciparum [2]): 240 nM
- IC50 (Plasmodium falciparum [3]): 144 nM
- Ratio IC50 (Plasmodium falciparum [4]): 1.67
- IC50 (CHO): 122000 nM
- selectivity ratio [5]: 849
- IC50 [6]: 73300 nM
- logP [7]: 2.6

SMILES: CN1CCN(c2nc3cc(Nc4ccnc5cc(Cl)ccc45)ccc3o2)CC1
- IC50 (Plasmodium falciparum [2]): 99 nM
- IC50 (Plasmodium falciparum [3]): 51 nM
- Ratio IC50 (Plasmodium falciparum [4]): 1.94
- IC50 (CHO): > 240000 nM
- IC50 [6]: 71700 nM
- logP [7]: 3.9
- remaining at 0.5 h [8]: 61%
- remaining at 0.5 h [9]: 18%

SMILES: CCN(CC)CCNc1nc2cc(Nc3ccnc4cc(Cl)ccc34)ccc2[nH]1
- Ratio IC50 (Plasmodium falciparum [1]): 4.14

SMILES: Clc1ccc2c(Nc3ccc4oc(NCCN5CCOCC5)nc4c3)ccnc2c1
- IC50 (Plasmodium falciparum [2]): 198 nM
- IC50 (Plasmodium falciparum [3]): 108 nM
- Ratio IC50 (Plasmodium falciparum [4]): 1.83
- IC50 (CHO): 124000 nM
- selectivity ratio [5]: 1150
- IC50 [6]: 80000 nM

SMILES: Clc1ccc2c(Nc3ccc4[nH]c(NCCN5CCCCC5)nc4c3)ccnc2c1
- Ratio IC50 (Plasmodium falciparum [1]): 0.02

SMILES: CCN(CC)CCNc1nc2cc(Nc3ccnc4cc(Cl)ccc34)ccc2o1
- IC50 (Plasmodium falciparum [2]): 42 nM
- IC50 (Plasmodium falciparum [3]): 11 nM
- Ratio IC50 (Plasmodium falciparum [4]): 3.82
- IC50 (CHO): 11500 nM
- selectivity ratio [5]: 1040
- IC50 [6]: 244000 nM
- remaining at 0.5 h [8]: 78%
- remaining at 0.5 h [9]: 74%

SMILES: COCCc1nc2cc(Nc3ccnc4cc(Cl)ccc34)ccc2o1
- IC50 (Plasmodium falciparum [2]): 2110 nM
- IC50 (Plasmodium falciparum [3]): 1090 nM
- Ratio IC50 (Plasmodium falciparum [4]): 1.93
- logP [7]: 3.11

SMILES: CC[C@H]1CN2CCc3cc(OC)c(OC)cc3[C@@H]2C[C@@H]1C[C@H]1NCCc2cc(OC)c(OC)cc21 [EMETINE]
- IC50 (CHO): 104 nM

SMILES: Clc1ccc2c(Nc3ccc4oc(N5CCN(c6ccccc6)CC5)nc4c3)ccnc2c1
- IC50 (Plasmodium falciparum [2]): 875 nM
- IC50 (Plasmodium falciparum [3]): 274 nM
- Ratio IC50 (Plasmodium falciparum [4]): 3.19
- IC50 (CHO): 28700 nM
- selectivity ratio [5]: 105
- IC50 [6]: 29600 nM
- logP [7]: 6.05

SMILES: CCN(CC)c1nc2cc(Nc3ccnc4cc(Cl)ccc34)ccc2o1
- IC50 (Plasmodium falciparum [2]): 1380 nM
- IC50 (Plasmodium falciparum [3]): 512 nM
- Ratio IC50 (Plasmodium falciparum [4]): 2.69
- IC50 (CHO): 229000 nM
- selectivity ratio [5]: 448
- IC50 [6]: 50700 nM
- logP [7]: 4.78

SMILES: Clc1ccc2c(Nc3ccc4oc(NCc5cccnc5)nc4c3)ccnc2c1
- IC50 (Plasmodium falciparum [2]): 704 nM
- IC50 (Plasmodium falciparum [3]): 309 nM
- Ratio IC50 (Plasmodium falciparum [4]): 2.28
- IC50 (CHO): 164000 nM
- selectivity ratio [5]: 532
- IC50 [6]: 100000 nM
- logP [7]: 4.68

SMILES: Clc1ccc2c(Nc3ccc4oc(NCc5ccncc5)nc4c3)ccnc2c1
- IC50 (Plasmodium falciparum [2]): 1550 nM
- IC50 (Plasmodium falciparum [3]): 630 nM
- Ratio IC50 (Plasmodium falciparum [4]): 2.47
- IC50 (CHO): > 240000 nM
- IC50 [6]: 93000 nM
- logP [7]: 4.55

SMILES: Clc1ccc2c(Nc3ccc(NCCN4CCCC4)nc3)ccnc2c1
- Ratio IC50 (Plasmodium falciparum [1]): 4.38

SMILES: Clc1cccc(CNc2nc3cc(Nc4ccnc5cc(Cl)ccc45)ccc3o2)c1
- IC50 (Plasmodium falciparum [2]): 223 nM
- IC50 (Plasmodium falciparum [3]): 124 nM
- Ratio IC50 (Plasmodium falciparum [4]): 1.8
- IC50 (CHO): 25700 nM
- selectivity ratio [5]: 207
- IC50 [6]: 27100 nM
- logP [7]: 5.7

SMILES: Clc1ccc2c(Nc3ccc4oc(NCc5ccccn5)nc4c3)ccnc2c1
- IC50 (Plasmodium falciparum [2]): 883 nM
- IC50 (Plasmodium falciparum [3]): 406 nM
- Ratio IC50 (Plasmodium falciparum [4]): 2.17
- IC50 (CHO): > 240000 nM
- IC50 [6]: 106000 nM

SMILES: Clc1ccc2c(Nc3ccc4sc(NCCN5CCCC5)nc4c3)ccnc2c1
- Ratio IC50 (Plasmodium falciparum [1]): 1.17

SMILES: Clc1ccc2c(Nc3ccc4oc(NCCc5ccccn5)nc4c3)ccnc2c1
- IC50 (Plasmodium falciparum [2]): 851 nM
- IC50 (Plasmodium falciparum [3]): 402 nM
- Ratio IC50 (Plasmodium falciparum [4]): 2.12
- IC50 (CHO): > 240000 nM
- IC50 [6]: 63000 nM
- logP [7]: 4.42

SMILES: O=C1CCCN1CCCNc1nc2cc(Nc3ccnc4cc(Cl)ccc34)ccc2o1
- IC50 (Plasmodium falciparum [2]): 773 nM
- IC50 (Plasmodium falciparum [3]): 1880 nM
- Ratio IC50 (Plasmodium falciparum [4]): 0.41
- IC50 (CHO): 29600 nM
- selectivity ratio [5]: 15.8
- IC50 [6]: 97500 nM
- logP [7]: 2.88

SMILES: CN(C)Cc1nc2cc(Nc3ccnc4cc(Cl)ccc34)ccc2o1
- IC50 (Plasmodium falciparum [2]): 411 nM
- IC50 (Plasmodium falciparum [3]): 213 nM
- Ratio IC50 (Plasmodium falciparum [4]): 1.93

Reference: ChEMBL document CHEMBL3603782, “Antimalarial benzoheterocyclic 4-aminoquinolines: Structure-activity relationship, in vivo evaluation, mechanistic and bioactivation studies” (Bioorg Med Chem, 2015)
